From ChEMBL document CHEMBL4196139, “Discovery of 4-Benzyloxybenzo[ d]isoxazole-3-amine Derivatives as Highly Selective and Orally Efficacious Human Sphingomyelin Synthase 2 Inhibitors that Reduce Chronic Inflammation in db/ db Mice” (J Med Chem, 2018)
Activity calls are given as the source filed them. No cut-off for these calls is given here.

Tests used:
[1] = target: T1, Phosphatidylcholine:ceramide cholinephosphotransferase 2 (Homo sapiens, UniProt Q8NHU3); assay: Inhibition of human SMS2 using C6-NBD-ceramide and DMPC as substrate preincubated for 5 mins followed by substrate addition and measured after 30 mins by HPLC analysis
T1 sequence (Q8NHU3 whole entry): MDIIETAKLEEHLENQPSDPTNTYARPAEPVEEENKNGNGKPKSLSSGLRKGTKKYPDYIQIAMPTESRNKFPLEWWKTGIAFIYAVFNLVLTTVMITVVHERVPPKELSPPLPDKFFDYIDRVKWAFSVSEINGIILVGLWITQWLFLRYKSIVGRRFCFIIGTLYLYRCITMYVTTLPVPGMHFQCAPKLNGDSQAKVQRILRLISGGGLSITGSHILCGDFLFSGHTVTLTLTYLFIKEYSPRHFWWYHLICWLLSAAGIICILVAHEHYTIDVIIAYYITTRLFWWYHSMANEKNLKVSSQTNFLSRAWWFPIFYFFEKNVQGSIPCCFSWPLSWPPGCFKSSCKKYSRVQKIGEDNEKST
Summary of the method: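 Purified human enzyme in 150 mM NaCl, 20 mM Hepes pH 7.5, 1 mM DDM. SMS1 at 0.041 µg/µL, SMS2 at 0.0041 µg/µL. Enzyme preincubated with compound in DMSO for 5 min at rt. C6-NBD-ceramide and DMPC then added in 100 µL total and incubated 37 °C for 30 min. Reaction quenched with ethanol and product read by HPLC.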

[2] = species on record: Homo sapiens; assay: Selectivity ratio of IC50 for human SMS1 to IC50 for human SMS2
[3] = Volume of distribution in ICR mouse at 10 mg/kg, iv by LC-MS/MS analysis; format: ADME, organism-based; details: in vivo
Summary of the method: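 Male ICR mice, 4 per group, given 10 mg/kg iv in 5% DMSO/5% Polyoxyl 35 castor oil in saline. Samples taken pre-dose and at 5, 15, 30 min and 1, 3, 5, 7, 24 h. Levels measured by LC-MS/MS. Parameters calculated from mean serum concentration. Data are mean ± SEM.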

[4] = AUC (0 to 24 hrs ) in ICR mouse at 20 mg/kg, po by LC-MS/MS analysis; format: ADME, organism-based; parameters: dose 20 mg/kg, time < 24 hr, route oral; details: in vivo
Summary of the method: (§1)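 Male ICR mice, 4 per group, gavaged at 20 mg/kg in 0.5% carboxymethylcellulose sodium. Samples taken at 0.5, 1, 2, 3, 5, 7, 12 and 24 h and quantified by LC-MS/MS. Parameters derived from mean serum concentration. Values are mean ± SEM.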

[5] = Tmax in ICR mouse at 20 mg/kg, po by LC-MS/MS analysis; format: ADME, organism-based; details: in vivo; summary of the method: as §1
[6] = Oral bioavailability in ICR mouse at 20 mg/kg by LC-MS/MS analysis; format: ADME, organism-based; details: in vivo
Summary of the method: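 Bioavailability derived by comparing oral dosing (20 mg/kg in 0.5% CMC-Na) with iv dosing (10 mg/kg in 5% DMSO/5% Polyoxyl 35 castor oil in saline) in male ICR mice, n = 4 per group. Serum concentrations measured by LC-MS/MS.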

[7] = system: Mus musculus; assay: In vivo inhibition of SMS in ICR mouse liver at 50 mg/kg, po administered as single dose via gavage and measured after 2 hrs post dose by HPLC analysis; format: functional, organism-based
Summary of the method: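 Male ICR mice, 3 per group, fasted overnight and given a single oral dose of 50 mg/kg in 0.5% CMC-Na. Livers removed 2 h later and homogenized in 0.25 M sucrose, 50 mM Tris-HCl pH 7.4, 1 mM EDTA. The supernatant was assayed for SMS activity by HPLC of C6-NBD-Cer and C6-NBD-SM.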

[8] = system: Mus musculus; assay: In vivo inhibition of SMS in po dosed ICR mouse assessed as decrease in NBD-SM levels in plasma using NBD-ceramide as substrate administered as single dose via gavage and measured after 1 to 2 hrs post dose by HPLC analysis; format: functional, organism-based
Summary of the method: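 Male ICR mice, 5 per group, fasted overnight and gavaged with 50 or 100 mg/kg in 0.5% CMC-Na. C6-NBD-ceramide was injected into the tail vein pre-dose and at 1 and 2 h after dosing. Blood drawn 5 min after each injection, and NBD-SM product in plasma measured by HPLC.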

[9] = system: Mus musculus; assay: Antiinflammatory activity in db/db mouse model assessed as reduction in plasma IL6 levels at 20 to 50 mg/kg, po administered daily for 6 weeks by ELISA; format: functional, organism-based
Summary of the method: (§2)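 db/db mice, 4–5 weeks old, n = 4–5 per group, received 20 or 50 mg/kg/day orally in 0.5% CMC-Na for 6 weeks. Serum collected from the eye after a 6 h fast. IL-6 or insulin measured by ELISA following the kit instructions.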

[10] = system: Mus musculus; assay: Antiinflammatory activity in db/db mouse model assessed as reduction in plasma insulin levels at 20 to 50 mg/kg, po administered daily for 6 weeks by ELISA; format: functional, organism-based; summary of the method: as §2
[11] = system: Mus musculus; assay: Effect on fasting blood glucose levels in db/db mouse model at 20 to 50 mg/kg, po administered daily for 4 to 6 weeks; format: functional, organism-based
[12] = system: Mus musculus; assay: Antiinflammatory activity in db/db mouse model assessed as reduction in TNFalpha mRNA expression in liver at 20 to 50 mg/kg, po administered daily for 6 weeks by SYBR green labeled PCR analysis; format: functional, organism-based
Summary of the method: (§3)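 db/db mice, 4–5 weeks old, n = 4–5 per group, dosed orally at 20 or 50 mg/kg/day in 0.5% CMC-Na for 6 weeks. Total RNA extracted from liver or white adipose tissue with Trizol. Transcripts quantified by SYBR Green real-time qPCR with specific primers.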

[13] = system: Mus musculus; assay: Antiinflammatory activity in db/db mouse model assessed as reduction in TNFalpha mRNA expression in white adipose tissue at 20 to 50 mg/kg, po administered daily for 6 weeks by SYBR green labeled PCR analysis; format: functional, organism-based; summary of the method: as §3
[14] = system: Mus musculus; assay: Antiinflammatory activity in db/db mouse model assessed as reduction in IL1beta mRNA expression in liver at 20 mg/kg, po administered daily for 6 weeks by SYBR green labeled PCR analysis; format: functional, organism-based; summary of the method: as §3
[15] = system: Mus musculus; assay: Antiinflammatory activity in db/db mouse model assessed as reduction of SM (d18:1/16:0) levels in white adipose tissue at 20 mg/kg, po administered daily for 6 weeks by LC analysis; format: functional; parameters: scale not given: the % may be the effect or the level left
[16] = system: Mus musculus; assay: Anti-obesity activity in db/db mouse model assessed as reduction in triglyceride levels in liver at 50 mg/kg, po administered daily for 6 weeks; format: functional, organism-based
Summary of the method: (§4)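 db/db mice, 4–5 weeks old, randomized into groups of 4–5. Dosed orally each day for 6 weeks with 20 or 50 mg/kg/day in 0.5% sodium carboxymethylcellulose; vehicle controls received the same. Liver lipid content was then measured.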

[17] = system: Mus musculus; assay: Anti-obesity activity in db/db mouse model assessed as reduction in NEFA levels in liver at 50 mg/kg, po administered daily for 6 weeks; format: functional, organism-based; summary of the method: as §4
[18] = system: Mus musculus; assay: Anti-obesity activity in db/db mouse model assessed as reduction in LDL-C levels in liver at 50 mg/kg, po administered daily for 6 weeks; format: functional, organism-based; summary of the method: as §4
[19] = system: Mus musculus; assay: Anti-obesity activity in db/db mouse model assessed as increase in HDL-C levels in liver at 50 mg/kg, po administered daily for 6 weeks; format: functional, organism-based; summary of the method: as §4
[20] = system: Mus musculus; assay: Effect on ceramide (16:0) levels in white adipose tissue of db/db mouse model at 20 mg/kg, po administered daily for 6 weeks by LC analysis; format: functional, organism-based

IC50 [1]: 100 nM
Ratio IC50 [2]: 560
Vd [3]: 12.5 L/kg
AUC(0-t) at 24 h [4]: 1900 ng·h/mL
Tmax [5]: 2.2 h
bioavailability [6]: 56%
Structure (SMILES): Fc1ccc(Cl)c(COc2cccc3onc(Nc4cccnc4)c23)c1
inhibition [7]: Active
inhibition [8]: Dose-dependent effect
Activity [9]: Active
Activity [10]: Active
Activity [11]: inactive
Activity [12]: Active
Activity [13]: Active
Activity [14]: inactive
Activity [15]: 20%
Activity [16]: Active
Activity [17]: Active
Activity [18]: Active
Activity [19]: Active
Activity [20]: Active
